Screens (PubChem BioAssay)
OX1R antag-1: blocks the human orexin 1 receptor. O43613. CHO/OX1R cells, Fluo-8 calcium fluorescence, orexin A. inhibition, % at 5 µM. 330,000 compounds, 0.43% hits. AID 434989;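 active = inhibition above its plate's threshold, mean inhibition of all tested compounds on the plate plus 3 SD, cut at about 37% in these data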;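 note: 0% = orexin A challenge wells and 100% = SB-334867-A antagonist wells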
GalR3 antag: antagonists of human GalR3; O60755; HEK293 GalR3-CNG cAMP membrane potential fluorescence; galR3 body fused to GalR1 C-terminus; inhibition, % at 3 µM; 360,000 compounds, 0.44% hits; AID 651719;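 active = inhibition above the screen-wide average plus 3 SD, cut at about 13% in these data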;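 note: forskolin and galanin both at EC90 stimulate the cells; cAMP rise reported by CNG channel membrane potential dye signal; 0% = forskolin plus galanin with DMSO and 100% = forskolin alone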
Target sequence (O60755 1-299 limits assumed): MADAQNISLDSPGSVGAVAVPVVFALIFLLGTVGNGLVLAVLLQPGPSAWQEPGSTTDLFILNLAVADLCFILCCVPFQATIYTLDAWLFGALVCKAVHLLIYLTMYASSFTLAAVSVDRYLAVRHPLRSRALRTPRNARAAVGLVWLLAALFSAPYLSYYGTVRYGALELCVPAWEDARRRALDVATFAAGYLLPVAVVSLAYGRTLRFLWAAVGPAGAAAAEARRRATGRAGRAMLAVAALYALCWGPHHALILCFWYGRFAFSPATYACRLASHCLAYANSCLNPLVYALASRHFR
OX1R antag-2: antagonists of human orexin 1 receptor (OX1R); OX1R-expressing cells, FRET antagonist read-out; AID 485270; O43613; inhibition, % at 6.6 µM; 330,000 compounds, 1.8% hits; in the data active = inhibition mostly above about 38%, no sharp cut-off; inactive = mostly below about 40%;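 note: 0% = agonist challenge alone and 100% = reference antagonist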
GPR7 antagonist: antagonists of human GPR7 (neuropeptides B/W receptor 1); GPR7-expressing cells, fluorescence antagonist assay; inhibition, % at 4.4 µM; P48145; 290,000 compounds, 1.1% hits; in the data active = inhibition above about 16%, passing the limit was not always enough;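 note: cells stimulated with the agonist NPW; 0% = agonist with vehicle and 100% = vehicle without agonist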
Target sequence (P48145 whole entry, looked up): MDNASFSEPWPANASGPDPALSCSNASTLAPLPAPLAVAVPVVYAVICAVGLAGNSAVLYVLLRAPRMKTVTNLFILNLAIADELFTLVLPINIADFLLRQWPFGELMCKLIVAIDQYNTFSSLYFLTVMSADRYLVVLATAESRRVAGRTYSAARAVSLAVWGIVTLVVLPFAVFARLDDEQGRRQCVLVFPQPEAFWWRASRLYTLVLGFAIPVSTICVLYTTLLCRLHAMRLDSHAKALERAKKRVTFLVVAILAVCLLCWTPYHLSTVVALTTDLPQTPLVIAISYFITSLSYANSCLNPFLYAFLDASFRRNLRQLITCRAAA
CHO parental Ca: signal in parental CHO cells, OX1R antagonist counter-screen; inhibition, % at 5.6 µM; parental CHO-K1, ATP-induced calcium, Fluo-8 fluorescence; 330,000 compounds, 0.63% hits;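 active = inhibition above that plate's mean sample inhibition plus 3 SD, cut at about 26% in these data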;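 note: 0% = ATP-challenged DMSO wells and 100% = DMSO wells without ATP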
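test system = CHO parental line | reagent = ATP stimulus | measured by = intracellular calcium via Fluo-8 no-wash fluorescent dye | control set = ATP and no-ATP DMSO wells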
Active calls of the source: *; . = no result shown. Hits are enriched below; roughly 3.1% of the tested compounds scored in any of these assays.

SMILES	OX1R antag-1	GalR3 antag	OX1R antag-2	GPR7 antagonist	CHO parental Ca
O=C(OCc1cc(=O)n2c(n1)sc1ccccc12)c1ccc(O)cc1	-22	-3	53*	-11	-15
Cc1sc2ncnc(N3CCC(C(=O)NNC(=O)COc4ccc(Cl)cc4)CC3)c2c1C	.	-1	.	.	.
Cc1ccc2nc(CSc3nc(C)cc(C)c3C#N)[nH]c2c1	-28	-3	41*	1	-10
CCc1c(C2(O)CCCCC2)[nH]c2ccc(C(F)(F)F)cc12	35	-2	59*	-16	40*
CCOC(=O)c1c(CN2CCCCC2)n(C)c2cc(Br)c(O)cc12	-1	-8	13	-4	-12
CCC(=O)Nc1ccc2c(c1)C(=O)c1ccccc1C2=O	-11	-4	37*	3	-6
COCCNC(=O)c1ccc2c3n(nc2c1)-c1ccc(C)cc1CO3	-13	-3	64*	.	-20
O=C(NCC(c1ccco1)N1CCOCC1)c1cccc([N+](=O)[O-])c1 (centres undefined)	-9	-3	26	-13	-13
O=C(COC(=O)c1cc(S(=O)(=O)N2CCOCC2)ccc1F)Nc1ccccc1C(F)(F)F	.	-5	.	.	.
C=CCOC(=O)COc1ccc2c3c(c(=O)oc2c1)CCCC3	.	-7	.	.	.
Cc1ccc(C)c(S(=O)(=O)N2CCCOC2CNC(=O)C(=O)NCCc2ccccc2)c1 (centres undefined)	-1	-2	54*	-5	-15
O=C(COc1ccc(S(=O)(=O)N2CCOCC2)cc1)Nc1ccc(Br)cc1	-9	-5	5	.	-9
O=C(Nc1nc2n(n1)C(c1ccccc1)C=C(c1ccccc1)N2)c1ccco1 (centres undefined)	-16	-3	50*	-11	-21
Cc1ccnc(Nc2nc(-c3ccccc3)cs2)c1	-29	-4	27	-18	-21
Cc1ccc(/C=N/n2c(C3CCCCC3)n[nH]c2=S)cc1	14	-9	-3	-3	43*
Cc1ccc(S(=O)(=O)N2CC3(O)CN(C(=O)OC(C)C)N(C(=O)OC(C)C)CC3(OC(=O)Nc3cccs3)C2)cc1 (centres undefined)	.	-8	.	.	.
O=C1c2cccc3c(N4CCCCC4)ccc(c23)C(=O)N1c1cccc(O)c1	56*	-7	7	-1	56*
COc1cc(OC)cc(C2=Cc3ccccc3C(CC(=O)c3ccco3)N2c2ccc(-c3ccc(C(N)=O)cc3)cc2)c1 (centres undefined)	.	-8	.	.	.
COc1ccc(CCNC(=O)c2cc3c(=O)n4ccccc4nc3n(CCN3CCOCC3)c2=N)cc1	-4	1	31	10	-1
CN1C(=O)[C@@](O)(c2cn(C)c3ccccc23)c2cc(Br)ccc21	.	0	.	.	.
O=C1CCCC2=C1C(c1cccs1)n1nc(SCc3ccccc3F)nc1N2 (centres undefined)	-31	-7	9	-14	-22
Cc1ccc(N(CC(=O)NC(C)c2ccccc2)S(=O)(=O)c2c(C)noc2C)cc1 (centres undefined)	14	-3	52*	-5	-20
Cc1cc(C(=O)N2CCC2(C)C(=O)O)c(C)o1 (centres undefined)	.	-5	.	.	.
COC(=O)c1cn(-c2ccccc2)nc1-c1ccc(OC)cc1	-13	-7	15	-4	-23
COc1ccccc1-c1c(C(F)(F)F)oc2cc(OC(=O)c3ccc([N+](=O)[O-])cc3)ccc2c1=O	-3	-5	73*	-14	-13
SMILES	OX1R antag-1	GalR3 antag	OX1R antag-2	GPR7 antagonist	CHO parental Ca
CCC(C)N(Cc1ccc(OC)cc1OC)S(=O)(=O)c1cc(Br)ccc1Br (centres undefined)	.	-9	.	.	.
Cc1cc(=O)[nH]c(SCC(=O)C23CC4CC(CC(C4)C2)C3)c1C#N	-20	1	40*	8	-9
Cc1cc(C(=O)CN2C(=O)NC3(CCCc4sccc43)C2=O)c(C)n1-c1ccc(Cl)cc1 (centres undefined)	4	-5	50*	-11	-10
Cc1ccc(C(=O)NCC2CCCN2S(=O)(=O)c2cccs2)cc1C (centres undefined)	-18	-5	34*	.	-7
COCCCNc1nccn2ccnc12	.	-5	.	.	.
C=CCN(C(=O)c1csnn1)C(C(=O)NC1CCCC1)c1ccc(Cl)cc1 (centres undefined)	-18	-7	69*	-2	-15
COCCN1Cc2cc(C(=O)OC)c3c(c2C1=O)c1ccccc1n3S(=O)(=O)c1ccc(OC)cc1	.	-8	.	.	.
Oc1c(Br)cc(Br)cc1C=Nc1cccc2ncccc12	-11	-6	54*	.	-4
COc1ccc(-c2ccc3c(=O)cc(-c4ccsc4)oc3c2)cn1	14	-3	63*	.	-16
COC(=O)[C@@]12C[C@@H](CC(=O)NCC3CCCCC3)C(=O)N(Cc3cccc4ccccc34)C1=CCC(C)(C)C2	.	-5	.	.	.
FC(F)(F)c1nc(-c2ccncc2)ncc1-c1nnnn1-c1ccccc1	-10	-2	15	-7	-23
COc1ccc(S(=O)(=O)Nc2ccc3c(c2)C(=O)N([C@H](C)CO)C[C@H](C)[C@@H](CN(C)C(=O)Nc2ccc(C(F)(F)F)cc2)OCCCC[C@H](C)O3)cc1	.	-2	.	.	.
O=C(Nc1cccnc1)C1CCCN(S(=O)(=O)c2cccc3nsnc23)C1 (centres undefined)	-19	-2	58*	-11	15
Cc1ccccc1CN1[C@@H](C)[C@H](c2ccccc2)Oc2cccc(NCCc3ccccc3)c2S1(=O)=O	.	-7	.	.	.
N#Cc1ccccc1C[C@H](N)C(=O)NC[C@H]1O[C@@H](n2cnc3c(N)ncnc32)[C@H](O)[C@@H]1O	.	-7	.	.	.
O=c1c2ccccc2oc2ccccc12	.	-5	.	.	.
Cc1cc(-c2ccc([N+](=O)[O-])cc2)cc(C)n1	.	-2	.	.	.
CC(=O)N=C1SC2CS(=O)(=O)CC2N1c1cccc(Cl)c1Cl (centres undefined)	-10	-4	6	-12	-14
Cc1ccc2cc(C)c3nnc(SCC(=O)c4cccs4)n3c2c1C	-10	-1	45*	-9	-16
CCCCNC(=O)C[C@@H]1C[C@@]2(C(=O)OCC)CCCC=C2N(Cc2ccco2)C1=O	.	-4	.	.	.
CCn1c2ccccc2c(=O)c2ccccc21	-10	-3	67*	-6	14
COc1ccc2nc(NC(=O)Nc3ccccc3)sc2c1	-14	-5	30	7	-4
Cc1ccc(/C=C/C(=O)c2ccccc2O)cc1	-20	3	16	8	-16
O=C1NC(=O)/C(=C/c2cccc3ccccc23)S1	-23	-7	30*	-9	-3
COc1ccc(CCNC(=O)c2cc3c(=O)n4ccccc4nc3n(CCCN3CCOCC3)c2=N)cc1OC	8	-8	74*	-1	-18
CC(C)CNC(=S)N1CCC(c2nc(-c3ccc(F)cc3)no2)CC1	19	-2	21	-1	48*
Cc1nn(-c2cccc([N+](=O)[O-])c2)c(N)c1-c1ccccc1	-23	-3	41*	4	-2
COC(=O)Cn1c(C(=O)N2CCCC2)cc2c1C[C@H]1CN(C(=O)c3ccccc3)[C@@](Cc3ccc(OC)cc3)(C(=O)OC)[C@@H]21	.	-5	.	.	.
CCOC(=O)N1CCC2(CC1)CC(=O)c1cc(O)ccc1O2	-1	-4	19	18*	-9
